The target of assay [1] is Fatty acid synthase (Homo sapiens) (UniProt P49327). Put plainly: Inhibition of FASN in human SK-BR-3 cells assessed as oxidation of NADPH at 42 uM after 24 hrs by Spectrophotometric analysis relative to control. The format is cell-based.
The test system of the next assay is SK-BR-3. Description: Cytotoxicity against human SKBR3 cells after 48 hrs by MTT assay. The format is functional, cell-based. Particulars: SK-BR-3, 48 h. In short, it runs like this:
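MTT colorimetric assay: cells seeded at 5 or 7 x 10³ cells/well, attached overnight, then given fresh medium with a range of compound concentrations for 48 h at 37 °C, 5% CO2. MTT added for 3 h, formazan dissolved in DMSO, absorbance read at 570 or 540 nm. IC50 as mean±SEM from at least two independent experiments in duplicate or triplicate.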

For assay [2], the target named is Fatty acid synthase (Homo sapiens) (UniProt P49327). Put plainly: Inhibition of FASN in human SK-BR-3 cells assessed as oxidation of NADPH at 41 uM after 24 hrs by Spectrophotometric analysis relative to control. It counts as cell-based.
Assay [3] has the same target. Description: Inhibition of FASN in human SK-BR-3 cells assessed as oxidation of NADPH at 76 uM after 24 hrs by Spectrophotometric analysis relative to control. It counts as cell-based.
Assay [4] shares this target. Put plainly: Inhibition of FASN in human SK-BR-3 cells assessed as oxidation of NADPH at 26 uM after 24 hrs by Spectrophotometric analysis relative to control. It counts as cell-based.
Assay [5] has the same target. Description: Inhibition of FASN in human SK-BR-3 cells assessed as oxidation of NADPH at 23 uM after 24 hrs by Spectrophotometric analysis relative to control. It counts as cell-based.
For assay [6] the target is unchanged. Put plainly: Inhibition of FASN in human SK-BR-3 cells assessed as oxidation of NADPH at 28 uM after 24 hrs by Spectrophotometric analysis relative to control. It counts as cell-based.
Assay [7] shares this target. Put plainly: Inhibition of FASN in human SK-BR-3 cells assessed as oxidation of NADPH at 5 uM after 24 hrs by Spectrophotometric analysis relative to control. It counts as cell-based.
The target is the same in assay [8]. Description: Inhibition of FASN in human SK-BR-3 cells assessed as oxidation of NADPH at 25 uM after 24 hrs by Spectrophotometric analysis relative to control. The format is cell-based.
For assay [9] the target is unchanged. Put plainly: Inhibition of FASN in human SK-BR-3 cells assessed as oxidation of NADPH at 36 uM after 24 hrs by Spectrophotometric analysis relative to control. The format is cell-based.
Assay [10] shares this target. Put plainly: Inhibition of FASN in human SK-BR-3 cells assessed as oxidation of NADPH at 47 uM after 24 hrs by Spectrophotometric analysis relative to control. It counts as cell-based.
The target is the same in assay [11]. Put plainly: Inhibition of FASN in human SK-BR-3 cells assessed as oxidation of NADPH at 39 uM after 24 hrs by Spectrophotometric analysis relative to control. It counts as cell-based.
Assay [12] has the same target. Put plainly: Inhibition of FASN in human SK-BR-3 cells assessed as oxidation of NADPH at 78 uM after 24 hrs by Spectrophotometric analysis relative to control. It counts as cell-based.
Assay [13] concerns the target Receptor tyrosine-protein kinase erbB-2 (Homo sapiens) (UniProt P04626). Description: Inhibition of HER2 phosphorylation in human SK-BR-3 cells after 6 hrs by Western blot analysis. The format is cell-based. Particulars: concentration not given here. An outline of the steps:
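SK-Br3 cells treated for 6, 12 or 24 h, harvested with trypsin-EDTA, lysed in Tris-HCl pH 7.5/EDTA/NaCl/PMSF buffer at 4 °C. Equal protein run on 3-8% SDS-PAGE and transferred to nitrocellulose. Membranes probed overnight at 4 °C with anti-phospho-HER2 mouse monoclonal, then peroxidase secondary and chemiluminescence. Re-probed for β-actin as loading control. Gels are representative of at least two independent experiments.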

In assay [14] the target is Fatty acid synthase (Homo sapiens) (UniProt P49327). Description: Inhibition of FASN in human SK-BR-3 cells assessed as oxidation of NADPH at 17 uM after 24 hrs by Spectrophotometric analysis relative to control. The format is cell-based.
For assay [15] the target is unchanged. Put plainly: Inhibition of FASN in human SK-BR-3 cells assessed as oxidation of NADPH at 8 uM after 24 hrs by Spectrophotometric analysis relative to control. The format is cell-based.

The structures appear in SMILES notation. Calls of active or inactive are those of the source. The rule behind the calls is not given here.

Chain of Fatty acid synthase (Homo sapiens) (P49327 whole entry, looked up): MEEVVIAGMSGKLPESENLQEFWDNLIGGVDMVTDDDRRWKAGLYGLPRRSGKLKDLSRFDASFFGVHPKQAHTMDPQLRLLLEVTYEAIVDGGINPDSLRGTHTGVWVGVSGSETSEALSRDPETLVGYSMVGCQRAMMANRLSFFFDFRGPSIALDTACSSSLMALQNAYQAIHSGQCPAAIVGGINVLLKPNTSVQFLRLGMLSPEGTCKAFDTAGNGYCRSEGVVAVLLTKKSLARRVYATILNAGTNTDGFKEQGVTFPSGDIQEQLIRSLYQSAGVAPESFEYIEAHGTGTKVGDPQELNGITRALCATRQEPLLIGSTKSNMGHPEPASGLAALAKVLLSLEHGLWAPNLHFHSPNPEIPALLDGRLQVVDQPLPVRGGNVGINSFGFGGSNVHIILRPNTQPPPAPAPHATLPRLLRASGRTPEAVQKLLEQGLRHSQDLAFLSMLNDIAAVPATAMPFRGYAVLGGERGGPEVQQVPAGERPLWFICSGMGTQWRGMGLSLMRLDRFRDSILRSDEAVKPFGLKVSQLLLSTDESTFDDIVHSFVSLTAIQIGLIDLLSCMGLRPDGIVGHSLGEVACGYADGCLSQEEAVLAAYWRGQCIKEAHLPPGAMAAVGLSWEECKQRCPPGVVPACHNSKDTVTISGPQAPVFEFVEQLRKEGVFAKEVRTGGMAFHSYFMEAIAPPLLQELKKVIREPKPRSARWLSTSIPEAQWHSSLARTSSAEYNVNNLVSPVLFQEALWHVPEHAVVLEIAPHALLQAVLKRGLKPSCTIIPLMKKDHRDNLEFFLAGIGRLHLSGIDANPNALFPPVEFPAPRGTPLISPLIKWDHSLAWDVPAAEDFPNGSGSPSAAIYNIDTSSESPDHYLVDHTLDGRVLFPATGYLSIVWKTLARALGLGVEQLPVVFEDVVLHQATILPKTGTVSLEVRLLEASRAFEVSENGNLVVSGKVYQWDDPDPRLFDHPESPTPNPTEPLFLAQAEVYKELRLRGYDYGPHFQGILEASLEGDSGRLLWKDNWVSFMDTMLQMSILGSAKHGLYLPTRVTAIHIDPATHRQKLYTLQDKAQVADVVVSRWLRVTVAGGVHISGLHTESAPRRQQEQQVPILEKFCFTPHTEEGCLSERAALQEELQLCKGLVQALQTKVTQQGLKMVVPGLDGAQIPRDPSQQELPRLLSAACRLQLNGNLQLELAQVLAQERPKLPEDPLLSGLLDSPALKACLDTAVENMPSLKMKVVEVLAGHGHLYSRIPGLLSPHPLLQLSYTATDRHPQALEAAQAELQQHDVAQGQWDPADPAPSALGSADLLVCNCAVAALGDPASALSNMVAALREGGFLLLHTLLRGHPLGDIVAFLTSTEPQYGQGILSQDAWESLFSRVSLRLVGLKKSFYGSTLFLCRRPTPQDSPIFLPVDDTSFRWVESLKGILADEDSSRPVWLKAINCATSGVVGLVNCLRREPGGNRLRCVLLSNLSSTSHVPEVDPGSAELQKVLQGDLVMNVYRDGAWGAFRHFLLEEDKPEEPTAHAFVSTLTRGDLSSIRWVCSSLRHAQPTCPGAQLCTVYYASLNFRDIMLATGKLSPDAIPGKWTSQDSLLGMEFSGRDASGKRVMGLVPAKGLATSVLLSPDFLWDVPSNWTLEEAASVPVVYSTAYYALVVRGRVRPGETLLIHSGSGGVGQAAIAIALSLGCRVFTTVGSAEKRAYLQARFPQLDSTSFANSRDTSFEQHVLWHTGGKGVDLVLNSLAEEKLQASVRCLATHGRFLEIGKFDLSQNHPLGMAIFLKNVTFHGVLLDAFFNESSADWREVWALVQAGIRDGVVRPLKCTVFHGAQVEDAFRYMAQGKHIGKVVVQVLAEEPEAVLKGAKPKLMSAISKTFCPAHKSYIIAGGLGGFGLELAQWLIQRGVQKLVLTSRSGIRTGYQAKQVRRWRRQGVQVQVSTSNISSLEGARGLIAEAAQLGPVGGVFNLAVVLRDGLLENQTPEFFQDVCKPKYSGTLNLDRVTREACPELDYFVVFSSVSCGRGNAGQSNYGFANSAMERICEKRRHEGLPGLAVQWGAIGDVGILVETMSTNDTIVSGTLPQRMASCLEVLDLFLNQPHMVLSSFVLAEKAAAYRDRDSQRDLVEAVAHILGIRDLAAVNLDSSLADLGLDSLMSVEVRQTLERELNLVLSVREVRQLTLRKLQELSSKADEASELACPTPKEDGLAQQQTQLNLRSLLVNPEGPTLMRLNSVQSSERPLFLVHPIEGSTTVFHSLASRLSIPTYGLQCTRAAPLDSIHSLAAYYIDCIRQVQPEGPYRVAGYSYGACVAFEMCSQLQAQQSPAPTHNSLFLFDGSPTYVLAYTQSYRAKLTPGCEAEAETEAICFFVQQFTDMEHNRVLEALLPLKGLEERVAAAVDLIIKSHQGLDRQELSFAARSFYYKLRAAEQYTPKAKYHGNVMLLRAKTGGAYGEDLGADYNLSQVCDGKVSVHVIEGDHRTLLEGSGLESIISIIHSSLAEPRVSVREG
Chain of Receptor tyrosine-protein kinase erbB-2 (Homo sapiens) (P04626 whole entry): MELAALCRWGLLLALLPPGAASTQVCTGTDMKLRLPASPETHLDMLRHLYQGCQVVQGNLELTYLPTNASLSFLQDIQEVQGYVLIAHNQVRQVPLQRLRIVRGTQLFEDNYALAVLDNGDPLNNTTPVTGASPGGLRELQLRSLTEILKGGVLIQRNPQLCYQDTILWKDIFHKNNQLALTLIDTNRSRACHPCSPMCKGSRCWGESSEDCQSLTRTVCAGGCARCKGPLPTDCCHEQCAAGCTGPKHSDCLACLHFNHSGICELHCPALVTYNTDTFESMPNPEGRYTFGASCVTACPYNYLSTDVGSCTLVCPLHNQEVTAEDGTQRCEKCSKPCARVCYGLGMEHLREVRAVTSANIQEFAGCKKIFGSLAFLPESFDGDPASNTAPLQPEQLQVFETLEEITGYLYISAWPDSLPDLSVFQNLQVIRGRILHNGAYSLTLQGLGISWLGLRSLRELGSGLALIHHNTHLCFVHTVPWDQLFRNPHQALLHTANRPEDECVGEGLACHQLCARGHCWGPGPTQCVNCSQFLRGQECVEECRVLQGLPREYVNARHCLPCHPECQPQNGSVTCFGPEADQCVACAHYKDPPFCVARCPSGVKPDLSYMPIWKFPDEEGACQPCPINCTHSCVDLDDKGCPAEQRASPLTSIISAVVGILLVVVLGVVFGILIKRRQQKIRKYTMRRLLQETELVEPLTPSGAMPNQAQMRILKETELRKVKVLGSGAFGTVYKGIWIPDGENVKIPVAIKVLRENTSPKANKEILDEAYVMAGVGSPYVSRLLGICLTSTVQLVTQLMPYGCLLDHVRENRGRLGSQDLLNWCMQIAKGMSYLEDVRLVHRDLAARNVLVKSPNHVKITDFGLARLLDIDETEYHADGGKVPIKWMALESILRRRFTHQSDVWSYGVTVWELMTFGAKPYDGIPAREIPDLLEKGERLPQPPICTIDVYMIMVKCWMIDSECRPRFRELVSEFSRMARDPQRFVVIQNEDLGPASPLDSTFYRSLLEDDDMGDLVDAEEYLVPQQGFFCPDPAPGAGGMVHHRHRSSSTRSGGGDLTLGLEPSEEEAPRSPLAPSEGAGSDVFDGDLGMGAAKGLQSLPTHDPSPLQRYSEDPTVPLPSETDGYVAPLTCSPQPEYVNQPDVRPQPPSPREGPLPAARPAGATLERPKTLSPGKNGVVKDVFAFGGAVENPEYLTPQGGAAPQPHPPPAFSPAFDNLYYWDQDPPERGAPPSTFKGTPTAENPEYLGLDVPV

With `O=C(O[C@H]1CC[C@H](OC(=O)c2cc(O)c(O)c(O)c2)c2ccccc21)c1cc(O)c(O)c(O)c1`, in assay [1], the inhibition was found to be 41%. The half-maximal inhibitory concentration (IC50) in the assay with SK-BR-3 worked out at 42 µM. For the compound `O=C(Oc1ccc(OC(=O)c2cc(O)c(O)c(O)c2)c2c1CCCC2)c1cc(O)c(O)c(O)c1`, half-maximal inhibition in the assay on SK-BR-3 (IC50) was put at 41 µM. Moreover, the inhibition result in assay [2] is “inactive”.

Take `O=C(Oc1cc2ccccc2cc1OC(=O)c1cc(O)c(O)c(O)c1)c1cc(O)c(O)c(O)c1`: 76 µM corresponded to half-maximal inhibition in the assay on SK-BR-3 (IC50). Besides, the inhibition in assay [3] was found to be 31%.

Turning to `O=C(Oc1cccc2c(OC(=O)c3cc(O)c(O)c(O)c3)cccc12)c1cc(O)c(O)c(O)c1`, the midpoint of inhibition with SK-BR-3, the IC50, lay at 26 µM. In assay [4], the inhibition was 30%. In turn, `O=C(Oc1ccc2ccccc2c1OC(=O)c1cc(O)c(O)c(O)c1)c1cc(O)c(O)c(O)c1` gave an IC50 in the assay on SK-BR-3 of 74 µM. As for `O=C(Oc1ccccc1OC(=O)c1cc(O)c(O)c(O)c1)c1cc(O)c(O)c(O)c1`, the IC50 in the assay with SK-BR-3 is 125 µM. As for `Cc1cc(OC(=O)c2cc(O)c(O)c(O)c2)ccc1OC(=O)c1cc(O)c(O)c(O)c1`, 23 µM corresponded to half-maximal inhibition with SK-BR-3 (IC50). For the same compound, the inhibition entry in assay [5] was “inactive”. Consider `O=C(O[C@@H]1CCCC[C@H]1OC(=O)c1cc(O)c(O)c(O)c1)c1cc(O)c(O)c(O)c1` (relative stereo), for which, in the assay with SK-BR-3, the concentration for half-maximal inhibition (IC50) is > 150 µM. Compound `O=C(Oc1ccc2ccc(OC(=O)c3cc(O)c(O)c(O)c3)cc2c1)c1cc(O)c(O)c(O)c1` had a half-inhibitory concentration (IC50) with SK-BR-3 of 26 µM. For the same compound, in assay [4], the inhibition entry was “inactive”. As to `COC(=O)c1cc(OC(=O)c2cc(O)c(O)c(O)c2)c2ccccc2c1OC(=O)c1cc(O)c(O)c(O)c1`, the inhibition result in [6] is “inactive”. The same compound came in with a concentration for half-maximal inhibition (IC50) with SK-BR-3 of 28 µM. For `O=C(O[C@H]1CCCC[C@H]1OC(=O)c1cc(O)c(O)c(O)c1)c1cc(O)c(O)c(O)c1`, the IC50 in the assay on SK-BR-3 is > 150 µM. `O=C(Oc1ccc2cc(OC(=O)c3cc(O)c(O)c(O)c3)ccc2c1)c1cc(O)c(O)c(O)c1` showed an IC50 in the assay with SK-BR-3 of 5 µM. The inhibition result in assay [7] was “inactive”.

`O=C(Oc1ccc(OC(=O)c2cc(O)c(O)c(O)c2)cc1)c1cc(O)c(O)c(O)c1`: the inhibition result in [8] was “inactive”. The compound further had a half-maximal inhibitory concentration (IC50) with SK-BR-3 of 25 µM. In the case of `COC(=O)c1cc(OC(=O)c2cc(O)c(O)c(O)c2)ccc1OC(=O)c1cc(O)c(O)c(O)c1`, in the assay on SK-BR-3, the half-maximal inhibitory concentration (IC50) is 36 µM. Further, the inhibition in assay [9] came to 43%. The compound `O=C(Oc1cc(OC(=O)c2cc(O)c(O)c(O)c2)c2ccccc2c1)c1cc(O)c(O)c(O)c1` had an IC50 in the assay with SK-BR-3 of 21 µM. For `O=C(Oc1cccc(OC(=O)c2cc(O)c(O)c(O)c2)c1)c1cc(O)c(O)c(O)c1`, the inhibition result in assay [1] is “inactive”. Moreover, the IC50 in the assay with SK-BR-3 is 42 µM. Take `O=C(Oc1ccc2cccc(OC(=O)c3cc(O)c(O)c(O)c3)c2c1)c1cc(O)c(O)c(O)c1`: inhibition in the assay with SK-BR-3 was half-maximal at 47 µM (IC50). Also, the inhibition entry in assay [10] was “inactive”. For `O=C(Oc1ccc(OC(=O)c2cc(O)c(O)c(O)c2)c2ccccc12)c1cc(O)c(O)c(O)c1`, in the assay with SK-BR-3, the IC50 was found to be 29 µM. Turning to `O=C(Oc1ccc2c(OC(=O)c3cc(O)c(O)c(O)c3)cccc2c1)c1cc(O)c(O)c(O)c1`, the inhibition result in assay [11] is “inactive”. For the same compound, the IC50 in the assay with SK-BR-3 amounted to 39 µM.

`O=C(Oc1cccc2cccc(OC(=O)c3cc(O)c(O)c(O)c3)c12)c1cc(O)c(O)c(O)c1` displayed a half-maximal inhibitory concentration (IC50) in the assay with SK-BR-3 of 78 µM. Also, the inhibition result in assay [12] is “inactive”. As for `O=C(O[C@@H]1Cc2c(O)cc(O)cc2O[C@@H]1c1cc(O)c(O)c(O)c1)c1cc(O)c(O)c(O)c1` [EPIGALOCATECHIN GALLATE], in assay [13], the inhibition was found to be 18%. In the assay on SK-BR-3, this compound gave an IC50 of 149 µM. Take `O=C(OCCOC(=O)c1cc(O)c(O)c(O)c1)c1cc(O)c(O)c(O)c1`: the 50% inhibitory concentration (IC50) in the assay with SK-BR-3 was > 150 µM.

The compound `O=C(Oc1ccc(OC(=O)c2cc(O)c(O)c(O)c2)c(-c2ccccc2)c1)c1cc(O)c(O)c(O)c1` showed an IC50 with SK-BR-3 of 17 µM. In assay [14], the inhibition entry was “inactive”. For `COc1cc(OC(=O)c2cc(O)c(O)c(O)c2)ccc1OC(=O)c1cc(O)c(O)c(O)c1`, the inhibition result in assay [15] was “inactive”. It took 8 µM to reach half-maximal inhibition with SK-BR-3 (IC50).

For the origin of these results see ChEMBL document CHEMBL2086320, “New synthetic inhibitors of fatty acid synthase with anticancer activity” (J Med Chem, 2012).
